Compound activity as filed in PubChem BioAssay.
A selection: hits, their analogues and other compounds. The true share with any hit is near 4.5%.
GPR7 antagonist – blocks human GPR7 receptor signaling; hit rate 1.1% among 290,000; inhibition, % at 4.4 µM; AID 1861; GPR7-expressing cells, fluorescence antagonist assay; in the data active = inhibition above about 16%, passing the limit was not always enough;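 also: cells stimulated with the agonist NPW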
Target sequence (P48145 whole entry, looked up): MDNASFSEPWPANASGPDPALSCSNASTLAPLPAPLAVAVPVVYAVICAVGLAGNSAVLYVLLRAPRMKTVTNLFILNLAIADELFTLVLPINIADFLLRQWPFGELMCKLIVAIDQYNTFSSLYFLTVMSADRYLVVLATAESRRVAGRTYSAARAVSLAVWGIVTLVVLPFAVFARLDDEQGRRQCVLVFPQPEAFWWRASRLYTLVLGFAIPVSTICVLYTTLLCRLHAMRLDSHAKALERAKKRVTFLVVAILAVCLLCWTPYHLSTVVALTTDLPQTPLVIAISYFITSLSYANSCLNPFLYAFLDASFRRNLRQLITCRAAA
OX1R antag-1 – blocks the human orexin 1 receptor; O43613; CHO/OX1R cells, Fluo-8 calcium fluorescence, orexin A; inhibition, % at 5 µM; hit rate 0.43% among 330,000;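 active = inhibition above its plate's threshold, mean inhibition of all tested compounds on the plate plus 3 SD, cut at about 37% in these data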
TAAR1 antag – antagonists of human TAAR1. Q96RJ0. CHO RD-HGA16 TAAR1, Fluo-8 calcium fluorescence, antagonist. inhibition, % at 3 µM. hit rate 1.5% among 360,000. AID 624466;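 active = inhibition above a per-plate cutoff, the mean inhibition of test compounds on that plate plus 3 SD, cut at about 49% in these data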
Target sequence (Q96RJ0 whole entry, looked up): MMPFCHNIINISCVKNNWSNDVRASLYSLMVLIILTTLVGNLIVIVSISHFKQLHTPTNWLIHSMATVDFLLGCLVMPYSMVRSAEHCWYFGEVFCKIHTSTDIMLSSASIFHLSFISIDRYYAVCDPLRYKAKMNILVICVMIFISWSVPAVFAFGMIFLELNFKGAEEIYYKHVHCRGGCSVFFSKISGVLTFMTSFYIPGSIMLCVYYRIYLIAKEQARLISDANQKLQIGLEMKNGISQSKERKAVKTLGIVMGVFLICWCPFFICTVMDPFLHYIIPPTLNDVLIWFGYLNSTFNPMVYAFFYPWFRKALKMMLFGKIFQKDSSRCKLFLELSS
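Test system: CHO RD-HGA16 cells bearing hTAAR1 | Reagent: β-PEA, EC80 | Compound dosing: 3 µM, single point | Schedule: Dye loading 75 min at 37 °C, then 30 min room temperature | Signal: Calcium fluorescence with Fluo-8 | Evaluation: Percent inhibition of PEA-evoked calcium signal, max/basal emission ratio | Control set: DMSO-only wells and EC80 β-PEA-stimulated wells | Repeats: Singlicate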
OX1R antag-2 – OX1R (human) antagonism; AID 485270; inhibition, % at 6.6 µM; O43613; OX1R-expressing cells, FRET antagonist read-out; hit rate 1.8% among 330,000; in the data active = inhibition mostly above about 38%, no sharp cut-off; inactive = mostly below about 40%
CHO parental Ca – counter-screen: ATP calcium response change in parental CHO cells; AID 463079; hit rate 0.63% among 330,000; inhibition, % at 5.6 µM; parental CHO-K1, ATP-induced calcium, Fluo-8 fluorescence;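 active = inhibition above that plate's mean sample inhibition plus 3 SD, cut at about 26% in these data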
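Assay system: untransfected parental CHO cell line. Also added: ATP agonist challenge. Dosing: one dose, 5.6 µM nominal. Measured by: Fluo-8 fluorescence. Read-out: % inhibition. Benchmarks: ATP wells versus no-ATP DMSO wells. Repeats: no replicates.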
TAAR1 ag – human TAAR1 agonism; CHO RD-HGA16 TAAR1, Fluo-8 calcium fluorescence; vehicle wells 0%, saturating PEA agonist 100%; activation, % at 3 µM; hit rate 0.99% among 360,000;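 active = activation above the mean activation of all test compounds in the run plus 3 SD, cut at about 38% in these data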
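Benchmarks: low control DMSO, high control PEA (EC100); System: CHO RD-HGA16 cells carrying human TAAR1 plus Gα16; Detection: Fluo-8 fluorescence, 5 s baseline then 140 s kinetic read; Schedule: 17-24 h plating, Fluo-8 75 min 37 °C, 30 min RT; Read-out basis: % activation from peak over basal fluorescence ratio, DMSO-to-PEA scaled.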
OX1R HTRF conf – confirmation of human orexin 1 receptor antagonists, HTRF format; shares compounds with OX1R antag-2; OX1R-expressing cells, HTRF antagonist assay; inhibition, % at 6.6 µM; hit rate 49% among 1,800; in the data active = inhibition above about 55%;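 also: CHO cells expressing OX1R stimulated with orexin A at about EC80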
CHO-K1 HTRF – counter-screen: parental CHO-K1 HTRF response; parental CHO-K1 cells, HTRF counterscreen; hit rate 48% among 1,800; shares compounds with OX1R antag-2; inhibition, % at 6.6 µM; in the data active = inhibition above about 17%
A number is an active result; – = inactive; · = no result given.

SMILES | GPR7 antagonist | OX1R antag-1 | TAAR1 antag | OX1R antag-2 | CHO parental Ca | TAAR1 ag | OX1R HTRF conf | CHO-K1 HTRF
O=C(CN1C(=O)S/C(=C/c2cccs2)C1=O)N1CCOCC1 | – | – | – | 86 | – | – | – | 29
O=C1CCCC(O)=C1N=Nc1ccc(C(=O)O)cc1 | – | – | – | 86 | – | – | 72 | 64
COc1ccc(C(=O)O)cc1NS(=O)(=O)c1cccc2nsnc12 | – | – | – | 116 | – | – | – | 30
CCC(=O)c1ccc(OCC(=O)Nc2nc(C)cs2)cc1 | · | – | – | – | – | – | · | ·
O=C(Nc1c[nH]c(=O)[nH]c1=O)c1ccc([N+](=O)[O-])cc1 | – | – | – | 138 | – | – | – | 72
Cc1c(/C=C/C(=O)c2cccs2)cnn1C | – | – | – | 103 | – | – | 62 | –
O=C(Nc1ccc2oc(-c3ccccc3)nc2c1)c1cccs1 | – | – | – | 82 | – | – | – | –
O=C(COC(=O)C1CCN(c2ccc(C(F)(F)F)cn2)CC1)Nc1ncc(Cl)cc1Cl | · | – | – | – | – | – | · | ·
C=CCOc1ccc(CNc2ccc3[nH]c(=O)[nH]c3c2)cc1OCC | – | – | – | 112 | – | – | – | –
CCNC(=O)C1(C)CCCN1C(=O)c1cc(OC)c(OC)c(OC)c1 (stereo not drawn) | · | · | – | · | · | – | · | ·
Cc1ccccc1C(=O)N(C)[C@H]1C[C@H]2c3[nH]c4c(-c5ccc6c(c5)OCO6)cccc4c3CCN2C(=O)[C@H]1[C@H](C)O | · | · | – | · | · | – | · | ·
Cc1ccc(Nc2nc3nonc3[nH]c2=O)cc1C | – | – | – | 78 | – | – | – | –
CCn1cc(C(=O)NCC2CCCO2)c2cc(OC)c(OC)cc2c1=O (stereo not drawn) | – | – | – | – | – | – | · | ·
Cc1cccnc1-n1c(CCN2C(=O)c3ccccc3C2=O)nc2ccccc2c1=O | – | – | – | 91.7 | – | – | 84.6 | –
O=C1C2=C(c3ccccc31)[N+](=O)C1CCCCC1N2[O-] (stereo not drawn) | – | – | – | 112 | – | – | – | 44
Oc1ccc(C[C@H]2CNC(=S)N2CC2CCCN2C[C@H](Cc2ccc(O)cc2)N2C[C@H](Cc3ccccc3)N(CCc3ccccc3)C2=S)cc1 (stereo partly drawn) | · | · | – | · | · | – | · | ·
COC(=O)c1ccccc1NC(=O)COc1ccc2c(c1)OCO2 | – | – | – | 80 | – | – | 63 | –
Cc1ccc(OCCSc2nc3ncnc(N)c3[nH]2)cc1 | – | – | – | 99 | – | – | – | –
CC(=O)NC1=C(Nc2ccc(N(C)C)cc2)C(=O)c2ccccc2C1=O | – | – | – | 120 | – | – | 66 | 92
COc1ccc2cc3cc(C(=O)NCCc4ccc(OC)c(OC)c4)oc3nc2c1 | – | – | – | – | – | – | · | ·
O=C(Nc1cccc(Cl)c1)c1cc(N=Nc2ccc([N+](=O)[O-])cc2Cl)ccc1O | – | – | – | 77 | – | – | 57 | 23
CC(C)C[C@H](NC(=O)N1CC(=O)Nc2ccccc21)C(=O)N[C@@H](Cc1c[nH]c2ccccc12)C(=O)O | – | – | – | 82 | – | – | – | –
O=C(CCNS(=O)(=O)c1cccc2nsnc12)NCc1ccco1 | – | – | – | 122 | – | – | – | 39
CCCCCCCCN1C(=O)[C@H](CC(=O)NCc2cccc(C(F)(F)F)c2)C[C@@]2(C(=O)OCC)CCCC=C12 | · | · | – | · | · | – | · | ·
Cc1c(-c2ccccc2)nnn1-c1ccc(F)c(Cl)c1 | · | · | – | · | · | – | · | ·
SMILES | GPR7 antagonist | OX1R antag-1 | TAAR1 antag | OX1R antag-2 | CHO parental Ca | TAAR1 ag | OX1R HTRF conf | CHO-K1 HTRF
CCCCN1CC(N2CCCC2)CS1(=O)=O (stereo not drawn) | · | · | – | · | · | – | · | ·
Cc1cc(C)c(C#N)c(SCc2nnc(-c3ccccc3)o2)n1 | – | – | – | 81 | – | – | – | –
Nc1nc(SCC(=O)Nc2cccc(S(=O)(=O)N3CCCCCC3)c2)n[nH]1 | – | – | – | 89 | – | – | – | –
Nc1c(-c2ccccc2)c(CN2CCOCC2)nn1-c1cccc([N+](=O)[O-])c1 | – | – | – | 85 | – | – | – | 29
CCn1c(SCC(=O)Nc2oc(C)c3c(C)n[nH]c(=O)c23)nnc1-c1ccco1 | · | · | – | · | · | – | · | ·
COCCNC(=O)C1CCCN(C(=O)c2sc(-c3ccccc3)nc2C)CC1 (stereo not drawn) | · | · | – | · | · | – | · | ·
CCCN(CCC)CCCNC(=O)c1cc2cc3ccc(OC)cc3nc2o1 | – | – | – | 123 | – | – | – | 58
NS(=O)(=O)c1ccc(NCCCn2ccnc2)c([N+](=O)[O-])c1 | – | – | – | 80 | – | – | – | 50
O=C(CCS(=O)(=O)c1cccc2nonc12)N1CCOCC1 | – | – | – | 99 | – | – | – | 69
NC(=O)c1ccc(Nc2nc(C(N)COCc3ccccc3)cs2)cc1 (stereo not drawn) | · | · | – | · | · | – | · | ·
COC(=O)c1nc2nc(C)cc(C(F)(F)F)n2n1 | – | – | – | – | – | – | · | ·
COC(=O)N/N=C(\C)c1cccs1 | – | – | – | – | – | – | · | ·
Cc1nc2c(C(F)(F)F)cccc2c2c1CCS2 | – | – | – | – | – | – | · | ·
Brc1cccc(-c2nnc(SCc3nc4ccccc4[nH]3)o2)c1 | – | – | – | 80 | – | – | – | –
CCN1CCN(CCC2Oc3cc([N+](=O)[O-])ccc3NC2=O)CC1 (stereo not drawn) | – | – | – | 78 | – | – | – | 25
O=C(CCNS(=O)(=O)c1cccc2nsnc12)NC1CCN(Cc2ccccc2)CC1 | – | – | – | 78 | – | – | – | 53
CCO/C(C)=N/n1c2nc3ccccc3nc2c2c(=O)n(C3CCCC3)c(C)nc21 | – | – | – | 100 | – | – | – | 36
CCn1cc(C(=O)N[C@@H](CCSC)C(=O)NCCN2CCOCC2)c(=O)c2cc3c(cc21)OCO3 | – | – | – | – | – | – | · | ·
NS(=O)(=O)c1ccc(O)c(NC(=O)c2ccc([N+](=O)[O-])cc2)c1 | – | – | – | 92 | – | – | – | 47
Cc1cccn2c(=O)c3cc(C#N)c(=NC(=O)c4ccccc4)n(Cc4ccco4)c3nc12 | · | – | – | 88.0 | – | – | – | 41.5
CCOC(=O)N/N=C\c1ccc([N+](=O)[O-])o1 | – | – | – | 78 | – | – | – | 79
O=C1Cc2cc(O)ccc2O1 | · | · | – | · | · | – | · | ·
CC(OC(=O)C1CC2CCCC(C1)C2=O)C(=O)Nc1cccc([N+](=O)[O-])c1 (stereo not drawn) | · | – | – | – | – | – | · | ·
